From PMC4104214 (Nuclear medicine and biology, 2014)

Tests used:
hFAAH = conditions: read-out: hFAAH IC50; human enzyme; cited from earlier work
MAGL [1] = molecular target: T1, MAGL (Mus musculus, UniProt O35678); test: Ex vivo whole brain uptake and pharmacological blocking in mice; design: species or system mouse (male C57BL/6); conditions: for whole brain uptake: conscious mice, iv tail vein, 2 and 40 min post injection
T1 sequence (O35678 1-303): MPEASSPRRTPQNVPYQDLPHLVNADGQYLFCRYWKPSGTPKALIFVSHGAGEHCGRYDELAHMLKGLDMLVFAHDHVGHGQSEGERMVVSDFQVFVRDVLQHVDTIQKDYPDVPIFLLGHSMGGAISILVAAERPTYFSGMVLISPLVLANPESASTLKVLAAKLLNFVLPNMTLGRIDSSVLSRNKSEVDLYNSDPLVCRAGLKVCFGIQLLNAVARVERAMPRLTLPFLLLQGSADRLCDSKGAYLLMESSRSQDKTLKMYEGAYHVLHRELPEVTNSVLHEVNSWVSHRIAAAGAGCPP
In short: (§1)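 They were killed at 2 and 40 min. The blocking group got matching unlabeled inhibitor (2.0 mg/kg ip, 5% DMSO/5% Tween80 saline) 30 min before and was killed at 40 min. Trunk blood and whole brain were weighed and gamma-counted, decay-corrected to injection. Results given as SUV, mean ± SD, Student t-test.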

MAGL [2] = test: Ex vivo blood radioactivity retention and pharmacological blocking in mice; design: species or system mouse (male C57BL/6)
In short: as §1

MAGL [3] = molecular target: T2, MAGL (Rattus norvegicus, UniProt Q8R431); test: Ex vivo brain uptake and pharmacological blocking in rats; design: species or system rat (male Sprague-Dawley)
T2 sequence (Q8R431 1-303): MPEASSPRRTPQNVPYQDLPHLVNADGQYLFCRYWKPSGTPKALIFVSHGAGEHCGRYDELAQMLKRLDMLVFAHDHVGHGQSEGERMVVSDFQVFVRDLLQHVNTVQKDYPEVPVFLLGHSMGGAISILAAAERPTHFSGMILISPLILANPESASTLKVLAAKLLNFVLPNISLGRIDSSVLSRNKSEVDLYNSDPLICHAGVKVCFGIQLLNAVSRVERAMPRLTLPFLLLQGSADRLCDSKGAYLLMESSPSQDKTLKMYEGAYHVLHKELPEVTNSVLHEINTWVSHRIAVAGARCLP
In short: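 Restrained conscious male Sprague-Dawley rats (330–370 g, n = 4/group) received 28–34 MBq of tracer (208 GBq/μmol) in 0.3 mL 5% Tween80 buffered saline via warm-water-dilated tail vein. They were decapitated at 2 and 40 min. The blocking group was pretreated with unlabeled inhibitor (2 mg/kg ip, 5% DMSO/5% Tween80 saline) and killed at 40 min. Cortex, cerebellum, hypothalamus and rest of brain were weighed and gamma-counted, decay-corrected against dose standards. Injected dose was corrected for tail residue.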

hMAGL = conditions: read-out: hMAGL IC50; human enzyme; cited from earlier work

| whole brain uptake (MAGL [1]) | SMILES | IC50 (hFAAH) [nM] | IC50 (hMAGL) [nM] | other results |
| --- | --- | --- | --- | --- |
|  | O=C(N1CCN(C(c2ccccc2)c2ccccc2)CC1)n1nnc2ccccc21 [compound 12] | 562 |  |  |
| 0.65–0.82 SUV | O=[11C](N1CCC(C(c2ccc3c(c2)OCO3)c2ccc3c(c2)OCO3)CC1)n1cncn1 [[^11C]18] |  |  | reduction of brain retention in blocked group (MAGL [1]; mice, unlabeled inhibitor 2 mg/kg ip 30 min before radiotracer, 40 min post injection, p < 0.05): 42%; specific to non-specific binding ratio (MAGL [1]; mouse brain, estimated from 42% reduction in blocked group): 0.71; retention in blood (MAGL [2]; iv tail vein, 2 and 40 min post injection): 1.1–1.5 SUV; reduction of blood binding upon pharmacological blockade (MAGL [2]; unlabeled inhibitor 2 mg/kg ip 30 min before radiotracer, 40 min post injection): 71% |
| 0.34–0.67 SUV | O=[11C](OC(C(F)(F)F)C(F)(F)F)N1CCC(C(O)(c2ccc3c(c2)OCO3)c2ccc3c(c2)OCO3)CC1 [[^11C]7] |  |  | brain radioactivity uptake (MAGL [3]; conscious rats, iv tail vein, 2 and 40 min post injection, brain regions): 0.44–0.71 SUV; blocking of brain uptake by pretreatment with unlabeled inhibitor (MAGL [3]; rats, unlabeled 7 2 mg/kg ip before radiotracer, 40 min post injection): not blocked by pretreatment with unlabeled 7; attenuation of brain uptake by pretreatment with unlabeled compound (MAGL [1]; mice, unlabeled inhibitor 2 mg/kg ip 30 min before radiotracer, 40 min post injection): not significantly attenuated |
|  | O=C(N1CCC(C(c2ccc3c(c2)OCO3)c2ccc3c(c2)OCO3)CC1)n1cncn1 [compound 18] | 4800 | 0.36 |  |
|  | O=C(OC(C(F)(F)F)C(F)(F)F)N1CCC(C(O)(c2ccc3c(c2)OCO3)c2ccc3c(c2)OCO3)CC1 [compound 7] | > 50000 | 5.9 |  |
